This is a sample that favours compounds with a hit; in the whole collection about 1.6% have one here.
Rpn11 block = Rpn11 (PSMD14) deubiquitinase inhibitors, primary screen, biochemical, fluorescence polarization, uHTS; 26S proteasome non-ATPase regulatory subunit 14 (Homo sapiens), O00487; calls only at 20 µM; human 26S proteasome, Ub4-pepOG fluorescence polarization; 20S core pre-blocked with epoxomicin; 360,000 tested, 0.59% active; AID 588493, 2011;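 active means inhibition at 20 µM, scaled to each plate's controls, above about 33%, limit read from the data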
Target sequence (O00487 whole entry, looked up): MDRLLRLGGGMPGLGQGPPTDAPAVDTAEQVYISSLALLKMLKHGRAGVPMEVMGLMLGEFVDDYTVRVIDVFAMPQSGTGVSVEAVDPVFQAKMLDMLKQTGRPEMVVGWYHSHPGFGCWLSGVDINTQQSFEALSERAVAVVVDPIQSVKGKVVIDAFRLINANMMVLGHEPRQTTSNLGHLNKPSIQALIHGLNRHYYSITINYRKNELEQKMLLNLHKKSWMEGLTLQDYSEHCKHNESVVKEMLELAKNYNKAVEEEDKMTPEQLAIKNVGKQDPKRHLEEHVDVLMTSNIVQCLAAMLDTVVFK
PKA-R1A act = activators of PKA-R1A holoenzyme, primary screen, biochemical, fluorescence polarization, Cy5-IP20, bovine R1A, mouse PKAc; cAMP-dependent protein kinase type I-alpha regulatory subunit (Bos taurus) + …; PKA-R1A dissociation; scaled: DMSO 0%, 113 µM cGMP 100%; activation, % at 11.4 µM; 340,000 tested, 0.083% active; AID 504707, 2011;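 active means percent activation above the mean of all tested compounds plus 3 SD, cut at about 19% in these data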;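 further: higher means more PKAc released from R1A so a rise in polarization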
CSN deneddyl inh = inhibitors of CSN-mediated cullin deneddylation, primary screen, biochemical, fluorescence polarization, uHTS; 360,000 tested, 0.38% active; COP9 signalosome complex subunit 5 (Homo sapiens), Q92905; inhibition, % at 12.5 µM; Purified CSN, SCF-Nedd8-OG deneddylation;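 active means pattern-corrected inhibition above about 35%, with an unprinted fluorescence ratio check between 0.5 and 1.5, limit read from the data, passing the limit was not always enough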;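 further: 0% = enzyme with substrate and 100% = substrate without enzyme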
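Assay system: purified human Csn5 enzyme expressed in HEK293T cells; measure: % inhibition; also added: SCFSkp2-Nedd8OG substrate at 10 nM final; technique: fluorescence polarization; times: reaction 90 min, room temperature; medium: Tris buffer pH 7.5, NaCl, DTT, Tween-20, trehalose, ovalbumin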
TPT1 inhibitor = Candida albicans TPT1 enzyme inhibitors, primary screen, biochemical, fluorescence polarization | AID 1962, 2009 | tRNA 2'-phosphotransferase TPT1 (Candida albicans SC5314) | 300,000 tested, 0.81% active | recombinant caTPT1, FP RNA substrate dephosphorylation | inhibition, % at 5 µM;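 active means inhibition above the mean of all tested compounds plus 3 SD, set per screening campaign, cut at about 24% in these data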;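 further: plate controls were DMSO alone for no effect and ferristatin control at 100 nM for full effect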
HNF4A DNA FP = change in binding of human HNF4A to DNA, primary screen, biochemical, fluorescence polarization, FITC-DNA | Hepatocyte nuclear factor 4-alpha (Homo sapiens), P41235 | 1 h | activity change, % at 10 µM | 360,000 tested, 0.3% active | AID 1224865, 2016; in the data active means activity change above about 30%, passing the limit was not always enough
PKA-R2B act = activators of PKA-R2B holoenzyme, primary screen, biochemical, fluorescence polarization, Cy5-IP20, human | PKA-R2B holoenzyme dissociation; R2B truncated from residue 108, S112A mutant; 0% DMSO only, 100% 113 µM cGMP | activation, % at 11.4 µM | 340,000 tested, 0.079% active;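 active means activation above a cutoff set at the mean over all compounds plus 3 SD, cut at about 18% in these data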;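 further: higher means more holoenzyme dissociation and a rise in polarization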
TPT1 inh confirm = Candida albicans TPT1 inhibitors, confirmation, biochemical, fluorescence polarization, triplicate; shares compounds with TPT1 inhibitor; recombinant caTPT1, RNase T1 coupled; inhibition, % at 5 µM; 2,400 tested, 74% active;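 active means inhibition above the primary screen limit, the mean inhibition of all tested compounds plus 3 SD, cut at about 25% in these data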
RNase T1 counter = RNase T1 inhibitors, counter-screen for TPT1 inhibitor project, biochemical, fluorescence polarization; shares compounds with TPT1 inhibitor; RNase T1 cleavage, 1536-well; inhibition, % at 5 µM; 2,400 tested, 83% active;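 active means inhibition above the solvent-only control well mean plus 3 SD, limit set per screening run, cut at about 23% in these data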;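 further: plate controls were DMSO wells with enzyme for no effect and wells without RNase T1 for full effect; inhibitors block cleavage so intact labeled substrate keeps polarization high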
Target sequence (P00651 whole entry, looked up): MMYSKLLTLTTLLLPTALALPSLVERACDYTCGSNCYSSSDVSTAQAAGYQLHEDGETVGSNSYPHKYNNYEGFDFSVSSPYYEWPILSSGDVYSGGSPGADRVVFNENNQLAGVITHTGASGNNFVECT
An asterisk follows results filed as active; i = inactive; x = no result shown; + = active, no number.

SMILES | Rpn11 block | PKA-R1A act | CSN deneddyl inh | TPT1 inhibitor | HNF4A DNA FP | PKA-R2B act | TPT1 inh confirm | RNase T1 counter
CN(C)CCCn1c(N)c(C#N)c2nc3ccccc3nc21 | x | x | 20 | 26* | 91 | x | 30* | 43*
O=C(O)c1ccc(NS(=O)(=O)/C=C/c2ccccc2)cc1O | i | -9 | -3 | 24* | 3 | -10 | 3 | 5
CCC(C)N1CCNCC1 (stereo unspecified) | i | 1 | -2 | 33* | -4 | 4 | -1 | 4
CC(=O)NC1=NC(=O)/C(=C/c2cn(C(C)=O)nc2-c2ccccc2)S1 | i | -12 | 11 | 31* | 16 | -15 | 35* | 47*
CCc1ccc2[nH]c(O)c(N=Nc3nc(-c4ccccc4)cs3)c2c1 | i | 2 | 8 | 43* | 14 | -3 | 26* | 40*
COc1ccc(CC(=O)NCC(=O)NCc2cc(=O)n(C)c(=O)n2C)cc1 | i | 0 | 4 | 1 | 1 | 3 | x | x
Nc1ccc2c(S(=O)(=O)O)cccc2c1S(=O)(=O)O | i | -1 | -2 | x | 3 | 4 | x | x
Cc1nc(-c2coc3cc(C)c(N=O)c(O)c3/c2=N\N)cs1 | i | -1 | 2 | 80* | 1 | 11 | 9 | 15
COc1ccc(C(=O)Nc2nnc(CC(=O)N/N=C/c3ccc(O)cc3O)s2)cc1 | i | -14 | 32 | 53* | -13 | -14 | 81* | 83*
Cc1csc(SCC(=O)NC(=O)C2CCCCC2)n1 | i | -1 | 5 | -5 | 0 | -5 | x | x
O=C1C=CC(=O)N1c1cccc2cccnc12 | i | 1 | -1 | x | -10 | 1 | x | x
O=C1/C(=C/C=C/c2ccco2)SC(=S)N1NS(=O)(=O)c1ccccc1 | x | -10 | 62 | 85* | -58 | -8 | 67* | 34*
C=CCN(CC=C)C(=O)Nc1cc(OC)ccc1OC | i | 3 | 0 | x | 3 | 8 | x | x
CC(=O)NC/C(C)=N\Nc1ccc([N+](=O)[O-])cc1 | i | 1 | 13 | 32* | 10 | 6 | 43* | 55*
O=C(COC(=O)C1CCN(S(=O)(=O)c2ccc3c(c2)OCCO3)CC1)Nc1cc(C(F)(F)F)ccc1Cl | i | -8 | -9 | 3 | -1 | -6 | x | x
CCOC(=O)c1c(/N=C/N(C)C)sc(/C=N/Nc2ccccc2)c1-c1ccc(Cl)cc1 | + | 0 | 5 | 40* | 26 | -10 | 29* | 43*
O=C1/C(=C\c2ccc(-c3ccccc3Cl)o2)SC(=S)N1CC1CCCO1 (stereo unspecified) | i | -10 | 7 | 27* | -9 | -16 | 48* | 61*
CC(C)(C)OC(=O)N/N=C/c1ccc(N2CCOCC2)s1 | x | -1 | 0 | 26* | 42* | -18 | 93* | 105*
O=C(Nc1ccccc1)/C(=C\c1ccncc1)NC(=O)c1ccccc1 | i | 5 | -1 | -1 | 1 | -5 | x | x
O=C(N/N=C/c1ccc(O)cc1O)c1ccncc1 | i | 1 | -1 | -2 | 2 | 0 | x | x
CNc1ccc(Br)cc(C(=O)/C=C/c2cc(OC)ccc2OC)c1=O | i | 9 | 16 | 66* | -4 | 4 | 63* | 76*
